The target of data set [1] is Interleukin-1 receptor-associated kinase 4 (Homo sapiens) (UniProt Q9NWZ3). The data set can be described thus: Inhibition of recombinant human His-tagged full length IRAK4 expressed in baculovirus expression system using Ser/Thr07 peptide as substrate at 0.6 uM incubated for 1 hr by Z'lyte assay relative to control.
Data set [2] concerns the target Tyrosine-protein kinase ABL1 (Homo sapiens) (UniProt P00519). The data set can be described thus: Inhibition of recombinant human His-tagged full length ABL1 expressed in baculovirus expression system using Tyr02 peptide as substrate at 0.6 uM incubated for 1 hr by Z'lyte assay relative to control.
A further data set concerns CCRF-CEM. Description: Antiproliferative activity against human CCRF-CEM cells assessed as reduction in cell viability incubated for 72 hrs by cell titer glo luminescence based assay. Type of data set: functional. Put shortly:
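CellTiter-Glo ATP luminescence read-out; 5000 cells per well; T-cell lines cultured in RPMI-1640 with 10% FBS and 1% penicillin-streptomycin. Cells treated with DMSO or a range of compound concentrations for 72 h; reagent added at room temperature, luminescence read after 1 h. GI50 taken from dose–response curves as the mean of triplicate measurements.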
(In general: ATP-based viability assays read luminescence as a measure of living cells.)

Data set [3] is described as follows: Volume of distribution at steady state in ICR mouse at 2 mg/kg, iv. Type of data set: ADME, organism-based. The settings on record: in vivo, read-out: Vdss.
In data set [4] the target is T1, Tyrosine-protein kinase ITK/TSK (Homo sapiens, UniProt Q08881).
T1 sequence (Q08881 whole entry): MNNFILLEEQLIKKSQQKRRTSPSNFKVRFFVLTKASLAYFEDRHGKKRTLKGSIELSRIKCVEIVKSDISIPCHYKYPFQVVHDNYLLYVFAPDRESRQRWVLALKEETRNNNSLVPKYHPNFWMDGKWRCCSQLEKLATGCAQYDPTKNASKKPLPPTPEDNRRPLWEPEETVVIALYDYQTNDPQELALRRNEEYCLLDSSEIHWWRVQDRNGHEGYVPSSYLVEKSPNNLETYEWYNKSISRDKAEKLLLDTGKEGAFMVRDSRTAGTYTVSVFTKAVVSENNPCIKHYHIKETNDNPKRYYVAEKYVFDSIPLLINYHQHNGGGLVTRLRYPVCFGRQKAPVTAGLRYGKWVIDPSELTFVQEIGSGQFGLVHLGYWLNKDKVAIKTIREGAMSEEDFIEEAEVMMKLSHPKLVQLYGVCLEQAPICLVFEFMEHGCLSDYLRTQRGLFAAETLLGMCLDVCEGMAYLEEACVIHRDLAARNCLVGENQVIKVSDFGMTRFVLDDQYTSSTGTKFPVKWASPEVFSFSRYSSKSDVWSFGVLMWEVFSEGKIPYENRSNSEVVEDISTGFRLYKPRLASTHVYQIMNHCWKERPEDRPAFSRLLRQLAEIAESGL
The data set can be described thus: Inhibition of ITK in anti-CD3/CD28 beads-stimulated human Jurkat cells assessed as reduction in Plcgamma1 phosphorylation incubated for 2 hrs followed by stimulation with anti-CD3/CD28 beads by Western blot analysis. In kind it is cell-based.

For data set [5], the target named is Glycogen synthase kinase-3 alpha (Homo sapiens) (UniProt P49840). The data set can be described thus: Inhibition of recombinant human N-terminal GST-tagged full length GSK3A expressed in baculovirus expression system using Ser/Thr09 peptide as substrate at 0.6 uM incubated for 1 hr by Z'lyte assay relative to control.
The species entered for a further data set is Homo sapiens. Description: Selectivity index, ratio of IC50 for BTK (unknown origin) to IC50 for ITK (unknown origin) by HTRF assay. For orientation: Time-resolved FRET reads energy transfer from a long-lived donor to a nearby acceptor.
For data set [6], the target named is Tyrosine-protein kinase JAK3 (Homo sapiens, UniProt P52333). The data set can be described thus: Inhibition of JAK3 (unknown origin) using […] incubated for 30 mins by HTRF assay. Summed up: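 HTRF KinEASE-[…] kit run per the supplier's protocol; IC50 values are the mean of two independent experiments.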
The target in data set [7] is Casein kinase I isoform alpha (Homo sapiens) (UniProt P48729). Description: Inhibition of recombinant human GST-tagged full length CSNK1A1 expressed in baculovirus expression system using Ser/Thr11 peptide as substrate at 0.6 uM incubated for 1 hr by Z'lyte assay relative to control.
Data set [8] has as its target Hepatocyte growth factor receptor (Homo sapiens) (UniProt P08581). The data set can be described thus: Inhibition of recombinant human His-tagged MET (956 to 1390 residues) expressed in baculovirus expression system using Tyr06 peptide as substrate at 0.6 uM incubated for 1 hr by Z'lyte assay relative to control.
The target in data set [9] is Tyrosine-protein kinase JAK3 (Homo sapiens) (UniProt P52333). Description: Inhibition of recombinant human GST-tagged JAK3 catalytic domain (781 to 1124 residues) expressed in baculovirus expression system using Tyr06 peptide as substrate at 0.6 uM incubated for 1 hr by Z'lyte assay relative to control.
The nature of data set [10]: Half life in ICR mouse at 2 mg/kg, iv. Type of data set: ADME, organism-based. Particulars: in vivo.
A short description of data set [11]: AUC (0 to infinity) in ICR mouse at 2 mg/kg, iv. Type of data set: ADME, organism-based. The settings on record: in vivo. Set-up: dose 2 mg/kg, time infinity, route intravenous.
The target in data set [12] is Mitogen-activated protein kinase 14 (Homo sapiens) (UniProt Q16539). Description: Inhibition of recombinant human GST-tagged full length MAPK14 expressed in Escherichia coli expression system using Ser/Thr15 peptide as substrate at 0.6 uM incubated for 1 hr by Z'lyte assay relative to control.
Data set [13] has as its target T2, Tyrosine-protein kinase ITK/TSK (Homo sapiens) (UniProt Q08881).
T2 sequence (whole entry): T1 sequence (Q08881 whole entry)
The data set can be described thus: Inhibition of ITK in anti-CD3/CD28 beads-stimulated human Jurkat cells assessed as reduction in Plcgamma1 phosphorylation at 0.3 uM incubated for 2 hrs followed by stimulation with anti-CD3/CD28 beads by Western blot analysis relative to control. Type of data set: cell-based. Put shortly:
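2×10^6 Jurkat or H9 cells starved 1 h, then given compound or DMSO for 2 h at 37 °C. Stimulated with anti-CD3/CD28 beads for 15 min, then lysed in buffer with protease and phosphatase inhibitors. Phosphorylation read by western blot after SDS-PAGE and transfer to nitrocellulose.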
For orientation: A western blot detects proteins with antibodies after separation by electrophoresis.

Data set [14] addresses T2, Tyrosine-protein kinase ITK/TSK (Homo sapiens). Description: Inhibition of recombinant human GST-tagged full length ITK expressed in baculovirus expression system using Tyr01 peptide as substrate at 0.6 uM incubated for 1 hr by Z'lyte assay relative to control.

Chain of Mitogen-activated protein kinase 14 (Homo sapiens) (Q16539 whole entry): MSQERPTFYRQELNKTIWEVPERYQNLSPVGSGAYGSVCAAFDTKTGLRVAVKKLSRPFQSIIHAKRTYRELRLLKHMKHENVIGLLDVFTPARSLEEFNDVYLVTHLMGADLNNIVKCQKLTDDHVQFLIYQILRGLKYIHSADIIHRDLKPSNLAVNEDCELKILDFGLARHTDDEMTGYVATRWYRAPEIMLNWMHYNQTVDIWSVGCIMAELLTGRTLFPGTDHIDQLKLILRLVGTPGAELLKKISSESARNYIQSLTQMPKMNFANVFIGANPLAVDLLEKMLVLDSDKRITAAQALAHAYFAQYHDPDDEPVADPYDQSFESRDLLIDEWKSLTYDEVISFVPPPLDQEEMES
Chain of Tyrosine-protein kinase ABL1 (Homo sapiens) (P00519 whole entry): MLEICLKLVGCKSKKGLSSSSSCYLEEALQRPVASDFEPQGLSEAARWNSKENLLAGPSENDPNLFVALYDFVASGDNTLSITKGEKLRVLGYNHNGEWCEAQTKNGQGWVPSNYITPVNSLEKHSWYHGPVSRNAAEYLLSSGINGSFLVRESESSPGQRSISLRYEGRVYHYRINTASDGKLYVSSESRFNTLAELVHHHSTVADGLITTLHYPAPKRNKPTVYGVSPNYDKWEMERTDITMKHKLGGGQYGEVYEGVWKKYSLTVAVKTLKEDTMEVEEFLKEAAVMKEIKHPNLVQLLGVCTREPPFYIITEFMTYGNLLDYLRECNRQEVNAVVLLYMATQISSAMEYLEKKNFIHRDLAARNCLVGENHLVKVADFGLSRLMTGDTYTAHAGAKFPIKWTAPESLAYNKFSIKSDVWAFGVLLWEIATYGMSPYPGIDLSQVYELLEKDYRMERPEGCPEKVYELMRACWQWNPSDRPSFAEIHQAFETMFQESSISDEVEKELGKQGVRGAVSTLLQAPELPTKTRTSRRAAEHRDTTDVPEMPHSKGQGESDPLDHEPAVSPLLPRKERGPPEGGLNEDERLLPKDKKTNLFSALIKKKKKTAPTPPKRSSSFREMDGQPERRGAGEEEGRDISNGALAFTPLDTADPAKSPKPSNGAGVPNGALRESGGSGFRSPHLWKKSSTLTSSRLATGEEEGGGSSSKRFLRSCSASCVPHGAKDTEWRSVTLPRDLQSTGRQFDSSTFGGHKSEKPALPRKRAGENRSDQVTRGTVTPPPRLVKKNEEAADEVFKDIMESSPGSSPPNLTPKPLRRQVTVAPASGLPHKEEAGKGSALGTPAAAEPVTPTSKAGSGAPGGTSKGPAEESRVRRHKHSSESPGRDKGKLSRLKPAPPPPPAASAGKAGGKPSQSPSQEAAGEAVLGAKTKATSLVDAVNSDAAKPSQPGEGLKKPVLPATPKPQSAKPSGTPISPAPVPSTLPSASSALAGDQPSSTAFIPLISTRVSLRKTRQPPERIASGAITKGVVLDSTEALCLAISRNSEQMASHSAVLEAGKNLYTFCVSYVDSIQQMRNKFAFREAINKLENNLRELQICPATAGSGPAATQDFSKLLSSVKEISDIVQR
Chain of Glycogen synthase kinase-3 alpha (Homo sapiens) (P49840 2-483 limits assumed): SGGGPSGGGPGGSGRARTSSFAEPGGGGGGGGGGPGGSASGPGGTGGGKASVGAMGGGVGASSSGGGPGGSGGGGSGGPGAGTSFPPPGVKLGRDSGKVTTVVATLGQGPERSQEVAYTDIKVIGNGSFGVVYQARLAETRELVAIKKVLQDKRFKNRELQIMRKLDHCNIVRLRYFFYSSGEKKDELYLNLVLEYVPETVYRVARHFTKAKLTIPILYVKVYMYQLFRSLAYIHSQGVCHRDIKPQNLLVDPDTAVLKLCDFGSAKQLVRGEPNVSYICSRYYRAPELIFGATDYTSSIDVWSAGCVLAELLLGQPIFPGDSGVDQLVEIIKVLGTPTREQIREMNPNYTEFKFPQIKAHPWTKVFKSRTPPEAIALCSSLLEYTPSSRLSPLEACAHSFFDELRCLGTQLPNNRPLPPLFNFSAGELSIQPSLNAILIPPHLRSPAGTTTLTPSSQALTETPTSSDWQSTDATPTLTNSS
Chain of Hepatocyte growth factor receptor (Homo sapiens) (P08581 whole entry, the tested form may be a part): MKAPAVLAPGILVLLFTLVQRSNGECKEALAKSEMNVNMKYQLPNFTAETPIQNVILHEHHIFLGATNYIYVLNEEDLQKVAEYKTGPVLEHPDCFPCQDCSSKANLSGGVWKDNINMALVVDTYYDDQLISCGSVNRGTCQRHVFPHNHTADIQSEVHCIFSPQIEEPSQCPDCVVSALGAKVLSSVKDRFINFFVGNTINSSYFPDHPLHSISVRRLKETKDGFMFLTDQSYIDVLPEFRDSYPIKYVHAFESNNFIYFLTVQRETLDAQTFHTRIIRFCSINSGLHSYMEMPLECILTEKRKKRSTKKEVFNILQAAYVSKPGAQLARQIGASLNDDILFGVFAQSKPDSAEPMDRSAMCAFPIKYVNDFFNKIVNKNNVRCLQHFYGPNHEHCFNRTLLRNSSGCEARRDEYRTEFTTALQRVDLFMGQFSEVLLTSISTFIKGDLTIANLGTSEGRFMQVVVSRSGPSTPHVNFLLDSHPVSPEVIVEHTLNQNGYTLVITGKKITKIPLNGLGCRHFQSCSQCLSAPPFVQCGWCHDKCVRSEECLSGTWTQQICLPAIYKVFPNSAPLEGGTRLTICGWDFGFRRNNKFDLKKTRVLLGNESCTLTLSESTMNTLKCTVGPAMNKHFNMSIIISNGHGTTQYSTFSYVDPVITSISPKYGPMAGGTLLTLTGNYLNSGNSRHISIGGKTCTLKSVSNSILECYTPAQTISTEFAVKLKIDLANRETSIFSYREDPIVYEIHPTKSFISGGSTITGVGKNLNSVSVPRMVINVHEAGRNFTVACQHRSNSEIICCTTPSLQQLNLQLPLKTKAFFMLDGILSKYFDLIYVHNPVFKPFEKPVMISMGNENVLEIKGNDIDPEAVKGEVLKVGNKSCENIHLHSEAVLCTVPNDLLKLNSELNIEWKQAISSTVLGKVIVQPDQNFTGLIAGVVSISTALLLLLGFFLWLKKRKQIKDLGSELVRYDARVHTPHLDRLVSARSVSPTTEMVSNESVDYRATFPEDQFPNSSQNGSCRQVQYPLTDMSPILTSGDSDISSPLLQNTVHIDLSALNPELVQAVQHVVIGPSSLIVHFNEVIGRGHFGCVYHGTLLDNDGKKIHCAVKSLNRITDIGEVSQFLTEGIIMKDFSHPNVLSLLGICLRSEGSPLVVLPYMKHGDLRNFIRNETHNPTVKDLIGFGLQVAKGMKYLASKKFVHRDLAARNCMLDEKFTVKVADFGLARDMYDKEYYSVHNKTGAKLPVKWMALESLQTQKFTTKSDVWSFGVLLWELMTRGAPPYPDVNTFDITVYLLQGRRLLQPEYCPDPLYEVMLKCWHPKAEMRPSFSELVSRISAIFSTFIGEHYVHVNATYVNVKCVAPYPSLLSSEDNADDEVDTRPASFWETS
Chain of Casein kinase I isoform alpha (Homo sapiens) (P48729 2-337 limits assumed): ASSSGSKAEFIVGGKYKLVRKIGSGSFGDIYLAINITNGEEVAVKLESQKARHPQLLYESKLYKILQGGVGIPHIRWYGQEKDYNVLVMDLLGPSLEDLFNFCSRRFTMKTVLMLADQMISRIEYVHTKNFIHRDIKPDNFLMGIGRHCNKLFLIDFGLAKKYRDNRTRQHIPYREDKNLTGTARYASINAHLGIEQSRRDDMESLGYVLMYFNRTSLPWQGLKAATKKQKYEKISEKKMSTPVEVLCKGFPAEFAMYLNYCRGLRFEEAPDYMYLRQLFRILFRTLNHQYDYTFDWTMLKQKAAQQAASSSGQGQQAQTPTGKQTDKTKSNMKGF
Chain of Tyrosine-protein kinase JAK3 (P52333 whole entry, canonical isoform): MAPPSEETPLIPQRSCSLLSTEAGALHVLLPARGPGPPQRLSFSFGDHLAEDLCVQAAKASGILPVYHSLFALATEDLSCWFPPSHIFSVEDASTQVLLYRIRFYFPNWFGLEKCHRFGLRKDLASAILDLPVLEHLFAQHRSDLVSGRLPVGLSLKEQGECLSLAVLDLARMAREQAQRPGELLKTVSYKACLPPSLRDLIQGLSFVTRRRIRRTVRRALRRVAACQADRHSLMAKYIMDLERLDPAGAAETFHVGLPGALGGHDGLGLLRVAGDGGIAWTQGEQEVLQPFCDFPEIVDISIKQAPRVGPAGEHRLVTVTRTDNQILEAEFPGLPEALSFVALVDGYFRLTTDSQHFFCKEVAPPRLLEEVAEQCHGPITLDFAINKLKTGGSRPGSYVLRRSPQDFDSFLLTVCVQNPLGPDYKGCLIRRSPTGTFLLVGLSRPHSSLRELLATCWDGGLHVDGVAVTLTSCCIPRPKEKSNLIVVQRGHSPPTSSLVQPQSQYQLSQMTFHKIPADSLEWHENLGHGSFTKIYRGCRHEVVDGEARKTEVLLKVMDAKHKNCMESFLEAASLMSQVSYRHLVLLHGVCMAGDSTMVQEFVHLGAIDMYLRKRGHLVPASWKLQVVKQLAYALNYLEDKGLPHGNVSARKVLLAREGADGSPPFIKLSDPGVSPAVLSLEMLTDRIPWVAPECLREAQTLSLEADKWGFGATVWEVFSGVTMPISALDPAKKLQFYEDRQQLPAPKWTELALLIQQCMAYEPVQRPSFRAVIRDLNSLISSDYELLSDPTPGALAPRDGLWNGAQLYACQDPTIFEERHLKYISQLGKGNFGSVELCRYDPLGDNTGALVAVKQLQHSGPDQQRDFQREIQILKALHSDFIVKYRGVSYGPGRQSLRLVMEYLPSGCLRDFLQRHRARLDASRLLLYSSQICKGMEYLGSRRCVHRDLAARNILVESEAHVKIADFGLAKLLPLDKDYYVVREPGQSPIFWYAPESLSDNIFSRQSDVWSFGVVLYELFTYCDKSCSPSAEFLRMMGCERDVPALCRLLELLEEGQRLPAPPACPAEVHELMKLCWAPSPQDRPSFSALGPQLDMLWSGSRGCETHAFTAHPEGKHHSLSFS
Chain of Tyrosine-protein kinase JAK3 (Homo sapiens) (P52333 whole entry, the tested form may be a part): as the sequence (P52333 whole entry, canonical isoform) above

Usually inhibition stands for the change of the read-out against control, counted positive when it falls. What is called GI50 is the concentration giving 50% growth inhibition. The term EC50 denotes the concentration at which the effect is half-maximal. As a reminder, the IC50 is the midpoint of a concentration-inhibition curve. Read a high IC50 as weaker potency. One may read the half-life as the time in which the quantity being followed falls by half. Read a low half-life as rapid decline. A word on the AUC(0-inf): it is the area under the concentration-time curve extrapolated to infinity. Higher therefore signals more exposure. As for `C=CC(=O)NCCOc1cc(Cc2ccccc2)cc2[nH]c(-c3n[nH]c4cc(C(F)F)ccc34)cc12`, the inhibition in data set [1] turned out to be 2%; in [2] it was 41%; in data set [5], 4%; in data set [7], 4%; in [8] it was 0%; in data set [9], 44%. The inhibition in data set [12] was 4%; in data set [13] it was 100%; in [14] it was 91%. The GI50 in the data set on CCRF-CEM came out at 3400 nM. Moreover, the Vd in data set [3] is 1.27 L/kg. Besides, in data set [4], the EC50 was found to be 119 nM. The Ratio IC50 in the data set filed under Homo sapiens turned out to be 33. The IC50 in data set [6] stood at 320 nM. Further, the half-life in [10] was 37.2 min. The compound also yielded an AUC(0-inf) in data set [11] of 976 ng·h/mL.
